In ChEMBL document CHEMBL3758120, “Synthesis and Mechanism Studies of 1,3-Benzoazolyl Substituted Pyrrolo[2,3-b]pyrazine Derivatives as Nonintercalative Topoisomerase II Catalytic Inhibitors” (J Med Chem, 2016):
Active and inactive are the calls of the source. No cut-off for these calls is given here.

Tests used:
HeLa = assay: Antiproliferative activity against human HeLa cells after 48 hrs by MTT assay; assay type: functional, cell-based
How it was run: (§1)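 Cells seeded at 5000 per well and left overnight, then exposed to increasing concentrations (0-50 μM) for 48 h. […] HL-60/MX2 is a mitoxantrone-selected HL-60 derivative with reduced Topo IIα/β.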

[1] = Antiproliferative activity against human HL60 cells after 48 hrs by MTT assay; assay type: functional, cell-based; conditions: HL-60, 48 h; how it was run: as §1
[2] = target: DNA topoisomerase 2-alpha (Homo sapiens, UniProt P11388); assay: Inhibition of purified human topoisomerase 2-mediated relaxation of supercoiled pBR322 DNA at 50 uM incubated for 30 mins by agarose gel electrophoresis
How it was run: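 Reactions contained 0.2 μg supercoiled pBR322 in 50 mM Tris-HCl pH 8.0, 150 mM NaCl, 10 mM MgCl2, 0.5 mM DTT, 30 μg/ml BSA, normally 2 mM ATP (1, 2 or 4 mM in ATP-competition runs). Started with 1 U human Topo II, 30 min at 37 °C, stopped with sarcosyl buffer, run on 1% agarose 1.5 h at 75 V, gel-stained and imaged under UV.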

[3] = Antiproliferative activity against human MDA-MB-201 cells after 48 hrs by MTT assay; assay type: functional, cell-based; how it was run: as §1
A549 = assay: Antiproliferative activity against human A549 cells after 48 hrs by MTT assay; assay type: functional, cell-based; conditions: A549, 48 h; how it was run: as §1
K562 = assay: Antiproliferative activity against human K562 cells after 48 hrs by MTT assay; assay type: functional, cell-based; conditions: K562, 48 h; how it was run: as §1
Raji = assay: Antiproliferative activity against human Raji cells after 48 hrs by MTT assay; assay type: functional, cell-based; how it was run: as §1
[4] = Antiproliferative activity against human HL60/MX2 cells after 48 hrs by MTT assay; assay type: functional, cell-based; conditions: HL60/MX2, 48 h; how it was run: as §1
HL-60 = assay: Resistance index, ratio of IC50 for human HL60/MX2 cells to IC50 for HL60 cells; assay type: functional
How it was run: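 Resistance index calculated as MTT-derived IC50 (48 h exposure, 0-50 μM, A570 readout) in HL-60/MX2 divided by IC50 in parental HL-60.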

HEK293 = assay: Cytotoxicity against HEK293 cells after 48 hrs by MTT assay; assay type: cell-based; conditions: Homo sapiens, HEK293, 48 h
[5] = target: T1, DNA topoisomerase 1 (Homo sapiens) (UniProt P11387); assay: Inhibition of recombinant human topoisomerase 1-mediated relaxation of supercoiled pBR322 DNA at 50 uM incubated for 30 mins by agarose gel electrophoresis
T1 sequence (whole entry): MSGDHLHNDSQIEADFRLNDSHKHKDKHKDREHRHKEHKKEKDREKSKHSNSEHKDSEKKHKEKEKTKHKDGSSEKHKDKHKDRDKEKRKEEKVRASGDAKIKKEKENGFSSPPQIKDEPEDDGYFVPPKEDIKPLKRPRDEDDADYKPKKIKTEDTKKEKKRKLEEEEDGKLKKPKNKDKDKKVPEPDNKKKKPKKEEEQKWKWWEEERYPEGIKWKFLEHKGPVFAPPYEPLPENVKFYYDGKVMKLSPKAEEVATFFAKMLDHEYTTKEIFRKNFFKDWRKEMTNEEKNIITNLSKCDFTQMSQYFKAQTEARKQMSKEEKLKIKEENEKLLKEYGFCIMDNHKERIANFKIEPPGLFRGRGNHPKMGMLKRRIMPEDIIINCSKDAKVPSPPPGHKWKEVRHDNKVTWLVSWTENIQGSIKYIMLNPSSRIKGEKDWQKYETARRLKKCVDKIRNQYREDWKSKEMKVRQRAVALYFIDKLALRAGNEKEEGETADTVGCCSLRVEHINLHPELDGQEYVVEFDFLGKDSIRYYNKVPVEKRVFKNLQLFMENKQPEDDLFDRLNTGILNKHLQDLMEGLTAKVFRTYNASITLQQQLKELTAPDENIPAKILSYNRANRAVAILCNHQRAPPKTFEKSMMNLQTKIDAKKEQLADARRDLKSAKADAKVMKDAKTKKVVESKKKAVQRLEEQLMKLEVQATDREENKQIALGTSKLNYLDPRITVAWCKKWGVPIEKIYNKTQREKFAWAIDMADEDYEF
How it was run: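 Supercoiled pBR322 relaxed by Topo I with compound, incubated 30 min at 37 °C, stopped with 1% SDS dye, run on 1% agarose 1 h at 90 V in TAE, stained and imaged under UV; camptothecin as reference.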

DNA topoisomerase 2-alpha, sequence (P11388 whole entry): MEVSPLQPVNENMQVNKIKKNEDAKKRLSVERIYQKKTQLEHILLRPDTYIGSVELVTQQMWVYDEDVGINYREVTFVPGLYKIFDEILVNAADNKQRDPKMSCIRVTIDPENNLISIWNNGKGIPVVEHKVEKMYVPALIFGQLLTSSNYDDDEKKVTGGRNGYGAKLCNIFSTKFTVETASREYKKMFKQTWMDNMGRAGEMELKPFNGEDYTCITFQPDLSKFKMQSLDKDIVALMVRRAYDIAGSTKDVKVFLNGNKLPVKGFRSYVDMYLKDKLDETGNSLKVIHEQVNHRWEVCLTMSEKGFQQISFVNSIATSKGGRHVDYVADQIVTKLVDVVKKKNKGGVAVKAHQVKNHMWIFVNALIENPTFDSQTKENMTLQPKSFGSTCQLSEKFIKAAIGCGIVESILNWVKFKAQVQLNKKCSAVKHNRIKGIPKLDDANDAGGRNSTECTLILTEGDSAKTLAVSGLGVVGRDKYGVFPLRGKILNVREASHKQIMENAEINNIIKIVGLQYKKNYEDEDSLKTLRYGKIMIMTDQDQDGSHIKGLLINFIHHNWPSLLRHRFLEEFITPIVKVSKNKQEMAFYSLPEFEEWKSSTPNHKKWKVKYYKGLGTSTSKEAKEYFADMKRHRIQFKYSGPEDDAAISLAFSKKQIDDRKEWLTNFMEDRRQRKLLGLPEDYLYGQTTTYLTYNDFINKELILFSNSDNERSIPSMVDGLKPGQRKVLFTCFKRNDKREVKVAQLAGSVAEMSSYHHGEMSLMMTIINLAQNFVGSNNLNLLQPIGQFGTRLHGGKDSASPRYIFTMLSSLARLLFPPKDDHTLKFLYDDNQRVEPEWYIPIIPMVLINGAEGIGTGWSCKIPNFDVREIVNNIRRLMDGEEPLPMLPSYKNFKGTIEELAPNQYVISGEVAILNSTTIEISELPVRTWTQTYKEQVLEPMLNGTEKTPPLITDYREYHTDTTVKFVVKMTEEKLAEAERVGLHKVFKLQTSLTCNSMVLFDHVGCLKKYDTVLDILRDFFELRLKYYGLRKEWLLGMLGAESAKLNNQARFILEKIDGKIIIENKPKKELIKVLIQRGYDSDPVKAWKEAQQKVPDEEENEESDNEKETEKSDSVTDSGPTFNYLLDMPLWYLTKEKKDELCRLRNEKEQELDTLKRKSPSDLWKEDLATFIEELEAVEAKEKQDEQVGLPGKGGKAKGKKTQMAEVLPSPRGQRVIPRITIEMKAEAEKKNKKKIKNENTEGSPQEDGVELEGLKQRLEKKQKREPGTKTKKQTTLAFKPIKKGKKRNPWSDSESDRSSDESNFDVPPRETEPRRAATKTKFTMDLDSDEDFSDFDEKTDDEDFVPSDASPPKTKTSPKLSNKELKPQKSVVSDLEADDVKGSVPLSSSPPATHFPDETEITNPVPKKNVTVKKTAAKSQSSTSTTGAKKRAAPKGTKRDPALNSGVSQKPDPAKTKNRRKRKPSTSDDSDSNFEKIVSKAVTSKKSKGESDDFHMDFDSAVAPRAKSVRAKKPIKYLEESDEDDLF

Row | SMILES | IC50 (HeLa) | IC50 [1] | inhibition [2] | IC50 [3] | IC50 (A549) | IC50 (K562) | IC50 (Raji) | IC50 [4] | Ratio IC50 (HL-60) | IC50 (HEK293) | inhibition [5]
1 | CN(C)CCCCCn1c(N)c(-c2nc3ccccc3[nH]2)c2nc(C#N)c(C#N)nc21 | 10.8 µM | 3.42 µM | – | – | – | – | – | – | – | – | –
2 | CCN(CC)CCCCn1c(N)c(-c2nc3cc(Cl)ccc3[nH]2)c2nc(C#N)c(C#N)nc21 | 3.64 µM | 0.82 µM | Active | 2.84 µM | 2.27 µM | 1.27 µM | 0.72 µM | 1.77 µM | 2.2 | 3.86 µM | –
3 | N#Cc1nc2c(-c3nc4ccccc4o3)c(N)n(CCCN3CCCCC3)c2nc1C#N | 12.2 µM | 3.82 µM | inactive | 32.2 µM | 8.67 µM | > 50 µM | 3.19 µM | 5.45 µM | 1.4 | 19.2 µM | –
4 | N#Cc1nc2c(-c3nc4ccccc4[nH]3)c(N)n(CCc3cc4ccccc4[nH]3)c2nc1C#N | > 50 µM | > 50 µM | inactive | > 50 µM | > 50 µM | > 50 µM | > 50 µM | > 50 µM | – | > 50 µM | inactive
5 | CN(C)CCn1c(N)c(-c2nc3ccccc3s2)c2nc(C#N)c(C#N)nc21 | > 50 µM | 1.67 µM | inactive | > 50 µM | > 50 µM | 8 µM | 1.96 µM | > 50 µM | – | 11.8 µM | inactive
6 | N#Cc1nc2c(-c3nc4ccccc4[nH]3)c(N)n(CCc3ccccc3)c2nc1C#N | > 50 µM | > 50 µM | inactive | > 50 µM | > 50 µM | > 50 µM | 15.4 µM | > 50 µM | – | > 50 µM | –
7 | CN(C)CCCCn1c(N)c(C#N)c2nc(C#N)c(C#N)nc21 | > 50 µM | 12.9 µM | inactive | – | – | – | – | – | – | – | –
8 | N#Cc1nc2c(-c3nc4ccccc4[nH]3)c(N)n(CCO)c2nc1C#N | > 50 µM | > 50 µM | inactive | > 50 µM | > 50 µM | > 50 µM | 5.52 µM | > 50 µM | – | > 50 µM | inactive
9 | Cn1c(N)c(-c2nc3ccccc3[nH]2)c2nc(C#N)c(C#N)nc21 | > 50 µM | > 50 µM | inactive | > 50 µM | > 50 µM | > 50 µM | > 50 µM | > 50 µM | – | > 50 µM | inactive
10 | CCn1c(N)c(-c2nc3ccccc3[nH]2)c2nc(C#N)c(C#N)nc21 | > 50 µM | > 50 µM | inactive | > 50 µM | > 50 µM | > 50 µM | > 50 µM | > 50 µM | – | > 50 µM | inactive
11 | N#Cc1nc2c(-c3nc4ccccc4[nH]3)c(N)n(CCCNc3ccccc3)c2nc1C#N | 26.3 µM | 6.92 µM | – | – | – | – | – | – | – | – | –
12 | N#Cc1nc2c(-c3nc4ccccc4[nH]3)c(N)n(CCN3CCOCC3)c2nc1C#N | > 50 µM | 9.04 µM | inactive | > 50 µM | > 50 µM | > 50 µM | 2.88 µM | > 50 µM | – | 22.3 µM | inactive
